In ChEMBL document CHEMBL4316597, “Design, Synthesis, and Biological Evaluation of Itaconic Acid Derivatives as Potential Anti-Influenza Agents” (J Med Chem, 2019):
pEC50: −log10 of the molar value. Calls of active or inactive are those of the source. The rule behind the calls is not given here.

Key:
Influenza A virus [1] = assay: Inhibition of viral protein synthesis in Influenza A virus (A/WSN/33) infected in MDCK cells assessed as effect on M1 protein level at 10 uM measured up to 9 hrs post infection by Western blot analysis; type: functional, organism-based; conditions: A/WSN/1933(H1N1)
In short: (§1)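 MDCK cells (5 × 10^5/well) infected with A/WSN/33 at MOI 0.1, washed twice, then held in E0 with or without 10 μM compound. Lysed in Triton X-100/deoxycholate buffer, equal protein separated by SDS-PAGE, and immunoblotted for viral proteins with GAPDH as loading control. Time-course harvests up to 9 h pi.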

[2] = Cytotoxicity against human RD cells assessed as cell death after 72 hrs by MTT assay; type: cell-based
In short: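 MDCK or RD cells at 2 × 10^4/well in E10, overnight at 37 °C/5% CO2, DPBS wash, then exposed to graded compound concentrations for 72 h. MTT added for 3 h, formazan dissolved in DMSO, absorbance read at 570 nm. CC50 (50% cell death) by Reed–Muench.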

[3] = Selectivity ratio of CC50 for MDCK cells to EC50 for Influenza A virus A/TW/01061/14; type: toxicity; conditions: dog, read-out: Ratio CC50/EC50
In short: (§2)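 MDCK cells (2 × 10^4/well, E10, 16–24 h) infected at nine-fold TCID50 with compound for 72 h, 37 °C, 5% CO2. Cells were fixed in 4% paraformaldehyde and stained with crystal violet; EC50 is from Reed–Muench. For CC50, cells had compound alone for 72 h, then MTT 3 h, DMSO, A570, Reed–Muench. SI = CC50/EC50; three independent experiments.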

Influenza A virus [4] = assay: Inhibition of viral protein synthesis in Influenza A virus (A/WSN/33) infected in MDCK cells assessed as effect on PA protein level at 10 uM measured up to 9 hrs post infection by Western blot analysis; type: functional, organism-based; conditions: A/WSN/1933(H1N1); in short: as §1
Influenza A virus [5] = assay: Antiviral activity against Influenza A virus (A/WSN/33) infected in MDCK cells at 10 uM added at 6 hrs to 9 hrs post infection and measured after 9 hrs by plaque assay; type: functional, organism-based; conditions: A/WSN/1933(H1N1)
In short: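 MDCK monolayers exposed to compound (1 or 10 μM) over windows of −3, −1, 0, 3 or 6 to 9 h pi. A/WSN/33 adsorbed at MOI 0.1 from −1 to 0 h, then removed with a PBS wash. Supernatant taken at 9 h pi and titred by plaque assay, normalised to virus-only (100%). Average of three independent experiments.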

[6] = molecular target: Hemagglutinin (Influenza A virus) (UniProt B4URE7); assay: Inhibition Influenza A virus (A/WSN/33) HA infected in guinea pig RBC assessed as reduction in hemagglutination at serial dilution from 50 uM after 1 hr by HAI assay; conditions: Influenza A virus (A/WSN/1933(H1N1))
In short: (§3)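 Virus titrated on 0.5% guinea pig RBCs to define 1 HA unit; 4 HA units used. Compound two-fold serially diluted from 50 µM and mixed with virus for 30 min at room temperature, or tested without virus for direct agglutination. 0.5% RBCs then added and agglutination scored after 1 h. DMSO/RBC-only and virus-only controls included.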

MDCK = assay: Cytotoxicity against MDCK cells at 10 uM after 12 to 36 hrs by microscopic analysis; type: cell-based, Canis lupus familiaris; conditions: dog
In short: (§4)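 MDCK cells (2 × 10^5/well) grown 16–24 h, infected with A/WSN/33 at MOI 0.5 for 1 h, rinsed twice with DPBS, then kept in serum-free E0 with 10 μM compound at 37 °C. Cell morphology checked by light microscopy at 12 and 36 h pi. Drug-only and virus-only arms included; three repetitions.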

Influenza A virus [7] = assay: Inhibition of viral RNA synthesis in Influenza A virus (A/WSN/33) infected in MDCK cells assessed as effect on matrix protein 1 RNA level at 10 uM measured up to 9 hrs post infection by RT-qPCR analysis; type: functional, organism-based; conditions: A/WSN/1933(H1N1)
In short: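 MDCK monolayers (5 × 10^5/well) infected with A/WSN/33, then given 10 μM compound during or after infection. Total RNA extracted with TRIzol at 0, 3, 6 and 9 h pi. Viral RNA quantified by RT-qPCR with M1-specific primers, GAPDH used for quantitative standards. Representative of three independent experiments.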

[8] = Selectivity ratio of CC50 for MDCK cells to EC50 for Influenza A virus A/TW/00482/13; type: toxicity; conditions: dog, read-out: Ratio CC50/EC50
In short: (§5)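 SI is calculated as CC50 (MDCK, 72 h MTT) divided by EC50 (72 h crystal-violet CPE assay in MDCK).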

Influenza A virus [9] = assay: Antiviral activity against Influenza A virus (A/WSN/33) infected in MDCK cells assessed as reduction in virus-induced cytopathic effect after 72 hrs by crystal violet-staining based assay; type: functional, organism-based; conditions: A/WSN/1933(H1N1)
In short: (§6)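 Cells seeded at 2 × 10^4/well in E10 (DMEM, 10% FBS), 16–24 h at 37 °C/5% CO2, washed with DPBS, then infected at nine-fold TCID50 with or without serial compound concentrations. Influenza is run in MDCK and enterovirus/rhinovirus in RD. Incubated 72 h, fixed in 4% paraformaldehyde, stained with 0.1% crystal violet, and read for cell density. EC50 = 50% CPE inhibition by Reed–Muench; mean ± S.D. of at least three runs.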

enterovirus D68 = assay: Antiviral activity against Enterovirus D68 TW/2795/2014 clade B3 infected in human RD cells after 72 hrs by crystal violet-staining based assay; type: functional, organism-based; conditions: Enterovirus D, TW/2795/2014 clade B3, RD; in short: as §6
Influenza A virus [10] = assay: Antiviral activity against Influenza A virus (A/WSN/33) infected in MDCK cells assessed as inhibition of virus-induced cytopathic effects at 10 uM after 36 hrs by microscopic analysis; type: functional, organism-based; conditions: A/WSN/1933(H1N1); in short: as §4
Erythrocyte = assay: Induction of hemagglutination in guinea pig RBC at serial dilution from 50 uM after 1 hr by HAI assay; type: cell-based, Cavia porcellus; in short: as §3
Influenza A virus [11] = assay: Inhibition of viral protein sub-cellular distribution in Influenza A virus (A/WSN/33) infected in MDCK cells assessed as reduction in PA protein distribution to cytoplasm at 10 uM measured after 9 hrs post infection by IF-staining based microscopy; type: functional, organism-based; conditions: A/WSN/1933(H1N1)
In short: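 MDCK cells grown on coverslips (2 × 10^5/well, 16 h), infected at MOI 0.1 for 1 h, washed, then kept in E0 with test compound (1 or 10 μM) or LMB 10 nM; DMSO 0.05% as mock. Fixed at 9 h pi in 4% paraformaldehyde and immunostained for M1, NP, NS2 or PA (1:50), with Hoechst nuclear stain. Viewed by confocal microscopy at 63×. NP nuclear/cytoplasmic intensity ratio quantified; three independent experiments.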

Enterovirus A71 = assay: Antiviral activity against Enterovirus A71 TW/2231/1998 infected in human RD cells after 72 hrs by crystal violet-staining based assay; type: functional, organism-based; conditions: Enterovirus A, TW/2231/1998, RD; in short: as §6
[12] = Selectivity ratio of CC50 for MDCK cells to EC50 for Influenza A virus A/TW/00642/14; type: toxicity; conditions: dog, read-out: Ratio CC50/EC50; in short: as §2
[13] = Selectivity ratio of CC50 for MDCK cells to EC50 for Influenza A virus (A/WSN/33); type: toxicity; conditions: dog, read-out: Ratio CC50/EC50; in short: as §5
[14] = Selectivity ratio of CC50 for MDCK cells to EC50 for pandemic Influenza A virus A/TW/90206/09 (H1N1) SO4; type: toxicity; conditions: dog, read-out: Ratio CC50/EC50; in short: as §2

Sequence of Hemagglutinin (Influenza A virus) (B4URE7 as listed by the source): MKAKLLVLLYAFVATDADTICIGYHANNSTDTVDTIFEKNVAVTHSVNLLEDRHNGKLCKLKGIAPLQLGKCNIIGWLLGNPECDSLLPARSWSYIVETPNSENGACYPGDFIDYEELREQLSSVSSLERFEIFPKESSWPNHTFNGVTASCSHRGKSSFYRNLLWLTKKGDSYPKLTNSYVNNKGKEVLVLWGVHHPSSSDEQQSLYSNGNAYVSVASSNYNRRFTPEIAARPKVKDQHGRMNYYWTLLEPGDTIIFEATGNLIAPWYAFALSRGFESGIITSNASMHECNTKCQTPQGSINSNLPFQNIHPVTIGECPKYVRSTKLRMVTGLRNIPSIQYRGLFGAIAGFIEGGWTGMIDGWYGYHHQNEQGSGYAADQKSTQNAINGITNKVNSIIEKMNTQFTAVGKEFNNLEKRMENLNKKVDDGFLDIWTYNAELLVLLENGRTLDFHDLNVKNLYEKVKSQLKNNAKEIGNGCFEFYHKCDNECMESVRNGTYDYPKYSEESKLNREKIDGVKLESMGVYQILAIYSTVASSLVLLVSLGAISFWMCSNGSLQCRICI

Question: Which inhibition (Influenza A virus [1]) does the source give for C=C(CC(=O)Nc1ccc(F)cc1F)C(=O)Nc1ccc(F)cc1F here?
Answer: Its inhibition is “inactive”.

Question: What about the CC50 at 72 h [2] of the same compound?
Answer: The CC50 at 72 h was 74.6 µM.

Question: What about the selectivity ratio [3] of the same compound?
Answer: The selectivity ratio was 21.

Question: What about the inhibition (Influenza A virus [4]) of the same compound?
Answer: The inhibition was “inactive”.

Question: And the Activity (Influenza A virus [5])?
Answer: Its Activity is “inactive”.

Question: And the inhibition [6]?
Answer: The inhibition was “inactive”.

Question: And the Activity (MDCK)?
Answer: Its Activity is “Non-Toxic”.

Question: What about the inhibition (Influenza A virus [7]) of the same compound?
Answer: Its inhibition is “inactive”.

Question: What about the selectivity ratio [8] of the same compound?
Answer: Its selectivity ratio is 22.

Question: What about the pEC50 (Influenza A virus [9]) of the same compound?
Answer: The pEC50 was 5.55.

Question: What about the pEC50 (enterovirus D68) of the same compound?
Answer: Its pEC50 is less than 4.30.

Question: And the Activity (Influenza A virus [10])?
Answer: The Activity was “Active”.

Question: What about the Activity (Erythrocyte) of the same compound?
Answer: The Activity was “Non-Toxic”.

Question: What about the inhibition (Influenza A virus [11]) of the same compound?
Answer: Its inhibition is “inactive”.

Question: What about the pEC50 (Enterovirus A71) of the same compound?
Answer: The pEC50 was 5.35.

Question: What about the selectivity ratio [12] of the same compound?
Answer: Its selectivity ratio is 25.

Question: What about the selectivity ratio [13] of the same compound?
Answer: The selectivity ratio was 29.8.

Question: And the selectivity ratio [14]?
Answer: The selectivity ratio was 28.
